Measurements as given in ChEMBL document CHEMBL4004837, “Synthesis and Characterization of Urofuranoic Acids: In Vivo Metabolism of 2-(2-Carboxyethyl)-4-methyl-5-propylfuran-3-carboxylic Acid (CMPF) and Effects on in Vitro Insulin Secretion” (J Med Chem, 2017).

Legend:
[1] = (§1) Drug metabolism in CD1 mouse adipose assessed as oxidative metabolites formation at 6 mg/kg, ip dosed once daily for 3 days followed by dosing of 1:1 mixtures of 2-(2-Carboxyethyl)-4-methyl-5-(1-propyl-1-13C)furan-3-carboxylic Acid and test compound on day 4 and 5 measured 1 hr post dose on day 5 by HPLC-MS analysis; format: ADME, organism-based, Adipose tissue; conditions: in vivo
How it was run: (§2)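 Mice received CMPF 6 mg/kg intraperitoneally for three days, then 1:1 labeled/unlabeled CMPF mixtures on days four and five. On day five they were euthanized 1 h post-dose, and plasma, adipose, muscle and liver were collected. Samples were analysed by HPLC-MS, with MS/MS of product ions. Metabolites were identified by the distinctive isotope patterns from the 1:1 label mixture.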

Plasma [2] = test: (§3) Drug metabolism in CD1 mouse plasma assessed as monoacylglycerol conjugate formation at 6 mg/kg, ip dosed once daily for 3 days followed by dosing of 1:1 mixtures of 2-(2-Carboxyethyl)-4-methyl-5-propyl-(3-13C-furan)-3-13Ccarboxylateand test compound on day 4 and 5 measured 1 hr post dose on day 5 by HPLC-MS analysis; format: ADME, organism-based; conditions: in vivo
How it was run: (§4)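 CMPF given 6 mg/kg i.p. once daily for three days. On days four and five, 1:1 mixtures of stable-isotope-labelled and unlabelled CMPF were dosed. Mice were killed 1 h after the day-five dose. Plasma, adipose, muscle and liver were collected and analysed by HPLC-MS (MS/MS for product ions). Metabolites were identified by their distinctive isotope patterns from the labelled/unlabelled mixture.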

Liver [3] = test: as §3, with “liver” for “plasma”, “glycerol” for “monoacylglycerol”; format: ADME, organism-based; conditions: in vivo; how it was run: as §2
Plasma [4] = test: (§5) Drug metabolism in CD1 mouse plasma assessed as loss of C2 carboxyl during fragmentation at 6 mg/kg, ip dosed once daily for 3 days followed by dosing of 1:1 mixtures of 2-(2-(Carboxy-13C)ethyl)-4-methyl-5-propylfuran-3-carboxylic-2-13C Acid and test compound on day 4 and 5 measured 1 hr post dose on day 5 by HPLC-MS analysis; format: ADME, organism-based; conditions: in vivo; how it was run: as §4
[5] = as §1, with “2-(2-(Carboxy-13C)ethyl)-4-methyl-5-propylfuran-3-carboxylic-2-13C” for “2-(2-Carboxyethyl)-4-methyl-5-(1-propyl-1-13C)furan-3-carboxylic”; format: ADME, organism-based, Adipose tissue; conditions: in vivo; how it was run: as §2
Plasma [6] = test: as §3, with “2-(2-(Carboxy-13C)ethyl)-4-methyl-5-propylfuran-3-carboxylic-2-13C Acid and” for “2-(2-Carboxyethyl)-4-methyl-5-propyl-(3-13C-furan)-3-13Ccarboxylateand”; format: ADME, organism-based; conditions: in vivo; how it was run: as §4
[7] = as §3, with “adipose” for “plasma”; format: ADME, organism-based, Adipose tissue; conditions: in vivo; how it was run: as §2
[8] = AUC in mouse at 1 mg/kg, iv; format: ADME, organism-based; conditions: in vivo
Liver [9] = test: (§6) Drug metabolism in CD1 mouse liver assessed as glycerol conjugate formation at 6 mg/kg, ip dosed once daily for 3 days followed by dosing of 1:1 mixtures of 2-(2-(Carboxy-13C)ethyl)-4-methyl-5-propylfuran-3-carboxylic-2-13C Acid and test compound on day 4 and 5 measured 1 hr post dose on day 5 by HPLC-MS analysis; format: ADME, organism-based; conditions: in vivo; how it was run: as §2
CYP3A4 = CYP3A4 (Homo sapiens, UniProt P08684); test: Inhibition of human microsomal CYP3A4 at 10 uM after 3 mins by single quad LC/MS analysis; format: ADME; conditions: microsomes
CYP3A4, sequence (P08684 whole entry): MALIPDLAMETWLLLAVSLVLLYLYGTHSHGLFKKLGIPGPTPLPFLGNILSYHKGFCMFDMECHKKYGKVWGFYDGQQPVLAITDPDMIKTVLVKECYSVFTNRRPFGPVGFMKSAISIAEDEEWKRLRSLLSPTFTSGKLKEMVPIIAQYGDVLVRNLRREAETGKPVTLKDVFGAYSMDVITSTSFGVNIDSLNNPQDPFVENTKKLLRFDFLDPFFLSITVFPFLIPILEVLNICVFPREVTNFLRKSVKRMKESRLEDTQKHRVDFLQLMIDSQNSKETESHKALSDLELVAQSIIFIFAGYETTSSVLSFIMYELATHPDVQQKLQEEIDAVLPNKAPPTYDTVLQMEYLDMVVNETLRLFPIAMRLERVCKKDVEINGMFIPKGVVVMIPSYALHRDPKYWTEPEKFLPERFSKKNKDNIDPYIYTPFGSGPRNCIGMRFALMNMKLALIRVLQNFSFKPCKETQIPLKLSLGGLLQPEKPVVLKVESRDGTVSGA

Plasma [10] = test: as §1, with “plasma” for “adipose”; format: ADME, organism-based; conditions: in vivo; how it was run: as §4
[11] = Half life in mouse at 3 mg/kg, iv; format: ADME, organism-based; conditions: in vivo
How it was run: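 Mouse pharmacokinetics after single intravenous CMPF dosing at 1 or 3 mg/kg. Plasma exposure was followed over time to derive AUC, C0, terminal half-life, clearance and volume of distribution.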

[12] = as §6, with “muscle” for “liver”, “monoacylglycerol” for “glycerol”; format: ADME, organism-based, Muscle tissue; conditions: in vivo; how it was run: as §2
Plasma [13] = test: as §5, with “2-(2-Carboxyethyl)-4-methyl-5-propyl-(3-13C-furan)-3-13Ccarboxylate” for “2-(2-(Carboxy-13C)ethyl)-4-methyl-5-propylfuran-3-carboxylic-2-13C Acid”; format: ADME, organism-based; conditions: in vivo; how it was run: as §4
[14] = as §3, with “muscle” for “plasma”, “diacylglycerol” for “monoacylglycerol”; format: ADME, organism-based, Muscle tissue; conditions: in vivo; how it was run: as §2
Plasma [15] = test: as §6, with “plasma” for “liver”, “diacylglycerol” for “glycerol”; format: ADME, organism-based; conditions: in vivo; how it was run: as §4
[16] = as §1, with “muscle” for “adipose”, “diacylglycerol conjugate” for “oxidative metabolites”; format: ADME, organism-based, Muscle tissue; conditions: in vivo; how it was run: as §2
[17] = as §1, with “monoacylglycerol conjugate” for “oxidative metabolites”; format: ADME, organism-based, Adipose tissue; conditions: in vivo; how it was run: as §2
[18] = as §6, with “muscle” for “liver”, “diacylglycerol” for “glycerol”; format: ADME, organism-based, Muscle tissue; conditions: in vivo; how it was run: as §2
Plasma [19] = test: as §3, with “2-(2-Carboxyethyl)-4-methyl-5-(1-propyl-1-13C)furan-3-carboxylic Acid and” for “2-(2-Carboxyethyl)-4-methyl-5-propyl-(3-13C-furan)-3-13Ccarboxylateand”; format: ADME, organism-based; conditions: in vivo; how it was run: as §4
[20] = Clearance in mouse at 1 mg/kg, iv; format: ADME, organism-based; conditions: in vivo
Liver [21] = test: as §6, with “2-(2-Carboxyethyl)-4-methyl-5-(1-propyl-1-13C)furan-3-carboxylic” for “2-(2-(Carboxy-13C)ethyl)-4-methyl-5-propylfuran-3-carboxylic-2-13C”; format: ADME, organism-based; conditions: in vivo; how it was run: as §2
Liver [22] = test: as §6, with “diacylglycerol” for “glycerol”; format: ADME, organism-based; conditions: in vivo; how it was run: as §2
Plasma [23] = test: as §6, with “plasma” for “liver”, “2-(2-Carboxyethyl)-4-methyl-5-(1-propyl-1-13C)furan-3-carboxylic” for “2-(2-(Carboxy-13C)ethyl)-4-methyl-5-propylfuran-3-carboxylic-2-13C”; format: ADME, organism-based; conditions: in vivo; how it was run: as §4
[24] = as §5, with “muscle” for “plasma”; format: ADME, organism-based, Muscle tissue; conditions: in vivo; how it was run: as §2
Plasma [25] = test: Drug metabolism in CD1 mouse plasma assessed as diacylglycerol conjugate formation at 6 mg/kg, ip dosed once daily for 3 days followed by dosing of 1:1 mixtures of 2-(2-Carboxyethyl)-4-methyl-5-(1-propyl-1-13C)furan-3-carboxylic Acid and test compound on day 4 and 5 measured 1 hr post dose on day 5 by HPLC-MS analysis; format: ADME, organism-based; conditions: in vivo; how it was run: as §4
Liver [26] = test: as §1, with “liver” for “adipose”, “2-(2-(Carboxy-13C)ethyl)-4-methyl-5-propylfuran-3-carboxylic-2-13C” for “2-(2-Carboxyethyl)-4-methyl-5-(1-propyl-1-13C)furan-3-carboxylic”; format: ADME, organism-based; conditions: in vivo; how it was run: as §2
Plasma [27] = test: Plasma concentration in human; format: ADME, cell-free
Plasma [28] = test: as §1, with “plasma” for “adipose”, “2-(2-(Carboxy-13C)ethyl)-4-methyl-5-propylfuran-3-carboxylic-2-13C” for “2-(2-Carboxyethyl)-4-methyl-5-(1-propyl-1-13C)furan-3-carboxylic”; format: ADME, organism-based; conditions: in vivo; how it was run: as §4
[29] = as §5, with “muscle” for “plasma”, “2-(2-Carboxyethyl)-4-methyl-5-propyl-(3-13C-furan)-3-13Ccarboxylate” for “2-(2-(Carboxy-13C)ethyl)-4-methyl-5-propylfuran-3-carboxylic-2-13C Acid”; format: ADME, organism-based, Muscle tissue; conditions: in vivo; how it was run: as §2

Drug metabolism [1]: Metabolite_Notdetected
Drug metabolism (Plasma [2]): Metabolite_Notdetected
Drug metabolism (Liver [3]): Metabolite_Notdetected
Drug metabolism (Plasma [4]): Metabolite_Detected
Drug metabolism [5]: Metabolite_Notdetected
Drug metabolism (Plasma [6]): Metabolite_Notdetected
Drug metabolism [7]: Metabolite_Notdetected
AUC [8]: 89.3 µM·h
Drug metabolism (Liver [9]): Metabolite_Notdetected
inhibition at 0.05 h, 10 µM (CYP3A4): 0%
Drug metabolism (Plasma [10]): Metabolite_Notdetected
half-life [11]: 3.27 h
Drug metabolism [12]: Metabolite_Notdetected
Drug metabolism (Plasma [13]): Metabolite_Detected
Drug metabolism [14]: Metabolite_Notdetected
Drug metabolism (Plasma [15]): Metabolite_Notdetected
Drug metabolism [16]: Metabolite_Notdetected
Drug metabolism [17]: Metabolite_Notdetected
Drug metabolism [18]: Metabolite_Notdetected
Drug metabolism (Plasma [19]): Metabolite_Notdetected
clearance [20]: 0.66 mL/min/kg
Drug metabolism (Liver [21]): Metabolite_Notdetected
Drug metabolism (Liver [22]): Metabolite_Notdetected
Drug metabolism (Plasma [23]): Metabolite_Notdetected
Drug metabolism [24]: Metabolite_Detected
Drug metabolism (Plasma [25]): Metabolite_Notdetected
Drug metabolism (Liver [26]): Metabolite_Notdetected
concentration (Plasma [27]): 20 to 40 µM
Drug metabolism (Plasma [28]): Metabolite_Notdetected
Drug metabolism [29]: Metabolite_Detected
Structure (SMILES): CCCc1oc(CCC(=O)O)c(C(=O)O)c1C
